We go through 13 compounds from ChEMBL document CHEMBL3233004, “Analogue-based design, synthesis and biological evaluation of 3-substituted-(methylenehydrazono)indolin-2-ones as anticancer agents” (Eur J Med Chem, 2014).

By IC50 is commonly meant the midpoint of a concentration-inhibition curve.

Test [1] relates to MCF7. In words: Cytotoxicity against human MCF7 cells assessed as surviving fraction at 10 uM after 48 hrs by SRB assay relative to control. The class given is functional. Put shortly: (§1)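 MCF-7 cells (ATCC) grown in DMEM with 10% heat-inactivated fetal calf serum. Seeded at 10⁴ cells/well and left 24 h to attach. Compounds dissolved in DMSO and diluted with saline, then given to the monolayer for 48 h at 37 °C under 5% CO₂. Cells fixed, stained 30 min with 0.4% SRB in 1% acetic acid, washed four times with 1% acetic acid, and bound dye recovered in Tris-EDTA. Colour read on an ELISA reader.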
For orientation: In SRB staining, fixed cells bind dye roughly in proportion to their protein.

Test [2] relates to MCF7. In words: Cytotoxicity against human MCF7 cells assessed as surviving fraction at 25 uM after 48 hrs by SRB assay relative to control. The class given is functional. Put shortly: as §1
The test system of test [3] is MCF7. The experiment in a line: Cytotoxicity against human MCF7 cells assessed as surviving fraction at 50 uM after 48 hrs by SRB assay relative to control. The class given is functional. Put shortly:
as §1

For test [4], the system named is MCF7. The experiment in a line: Cytotoxicity against human MCF7 cells assessed as surviving fraction at 100 uM after 48 hrs by SRB assay relative to control. The class given is functional. In outline:
as §1

The test system of test [5] is MCF7. In words: Cytotoxicity against human MCF7 cells assessed as surviving fraction after 48 hrs by SRB assay. The following applies: MCF7, 48 h. The format is functional, cell-based. In outline:
as §1

As to `O=C1Nc2ccccc2/C1=N/N=C/c1ccc[nH]1`, the Ratio is 0.465 in test [1], 0.328 in test [2], 0.395 in test [3] and 0.357 in test [4]. Further, the IC50 in test [5] is 6.25 µM.

As to `O=C1Nc2ccc(Cl)cc2/C1=N/N=C/c1cccs1`, the Ratio in test [1] is 0.619; in test [2] it was 0.31; in test [3], 0.204; in test [4] it was 0.194. Also, the IC50 in test [5] came to 15.3 µM.

Turning to `O=C1Nc2ccc(F)cc2/C1=N/N=C/c1ccc[nH]1`, the Ratio in test [1] was 0.671; in test [2], 0.274; in test [3], 0.456; in test [4], 0.528. In addition, the half-maximal inhibitory concentration (IC50) in test [5] was 10.8 µM.

In the case of `O=C1Nc2ccc(Cl)cc2/C1=N/N=C/c1ccc[nH]1`, the Ratio in test [1] worked out at 0.51; in test [2], 0.392; in test [3], 0.238; in test [4] it was 0.259. Further, in test [5], the IC50 was 11.8 µM.

Take `Cc1ccc2c(c1)/C(=N/N=C/c1ccc[nH]1)C(=O)N2`: the Ratio in test [1] stood at 0.473; in test [2], 0.351; in test [3], 0.221; in test [4] it was 0.206. In addition, the IC50 in test [5] was 9.25 µM.

Consider `O=C1Nc2ccccc2/C1=N/N=C/c1ccco1`, for which the Ratio in test [1] was 0.637; in test [2] it was 0.306; in test [3], 0.158; in test [4] it was 0.333. In addition, the IC50 in test [5] was 15.8 µM.

As to `Cc1ccc2c(c1)/C(=N/N=C/c1ccco1)C(=O)N2`, the Ratio stood at 0.436 in test [1], 0.213 in test [2], 0.195 in test [3] and 0.102 in test [4]. Moreover, the IC50 in test [5] was 8.75 µM.

As to `O=C1Nc2ccc(F)cc2/C1=N/N=C/c1ccco1`, the Ratio in test [1] is on record as 0.667; in test [2], 0.429; in test [3] it was 0.335; in test [4], 0.257. The half-inhibitory concentration (IC50) in test [5] stood at 20.3 µM.

On to `O=C1Nc2ccc(F)cc2/C1=N/N=C/c1cccs1`, for which the Ratio in test [1] is 0.616; in test [2], 0.505; in test [3], 0.331; in test [4], 0.308. In test [5], the IC50 stood at 25.8 µM.

As to `O=C1Nc2ccccc2/C1=N/N=C/c1cccs1`, the Ratio in test [1] came to 0.352; in test [2], 0.602; in test [3], 0.522; in test [4], 0.546. In addition, in test [5], the IC50 amounted to 8.25 µM.

For the compound `COc1cccc2c1C(=O)c1c(O)c3c(c(O)c1C2=O)C[C@@](O)(C(=O)CO)C[C@@H]3O[C@H]1C[C@H](N)[C@H](O)[C@H](C)O1` [DOXORUBICIN], the Ratio is 0.257 in test [1], 0.158 in test [2], 0.098 in test [3] and 0.125 in test [4]. In addition, the IC50 in test [5] is 6.1 µM.

For `O=C1Nc2ccc(Cl)cc2/C1=N/N=C/c1ccco1`, the Ratio is reported as 0.384 in test [1], 0.274 in test [2], 0.259 in test [3] and 0.231 in test [4]. For the same compound, the IC50 in test [5] is 7.75 µM.

As for `Cc1ccc2c(c1)/C(=N/N=C/c1cccs1)C(=O)N2`, the Ratio in test [1] is on record as 0.227; in test [2] it was 0.132; in test [3], 0.099; in test [4], 0.137. The half-inhibitory concentration (IC50) in test [5] came out at 6.75 µM.
